Results published in ChEMBL document CHEMBL4680068, “Towards a RIOK2 chemical probe: cellular potency improvement of a selective 2-(acylamino)pyridine series” (RSC Med Chem, 2021).

Legend:
[1] = target: Serine/threonine-protein kinase RIO2 (Homo sapiens, UniProt Q9BVS4); test: Displacement of tracer K5 from N-terminal nanoluciferase-tagged RIOK2 (unknown origin) expressed in HEK293 cells measured after 2 hrs by NanoBRET assay; assay type: cell-based
[2] = target: T1, Mitogen-activated protein kinase 8 (Homo sapiens, UniProt P45983); test: Inhibition of full length recombinant human MAPK8 using ATF2 as substrate incubated for 40 mins in presence of [gamma33P]ATP by radiometric scintillation analysis
T1 sequence (P45983 whole entry): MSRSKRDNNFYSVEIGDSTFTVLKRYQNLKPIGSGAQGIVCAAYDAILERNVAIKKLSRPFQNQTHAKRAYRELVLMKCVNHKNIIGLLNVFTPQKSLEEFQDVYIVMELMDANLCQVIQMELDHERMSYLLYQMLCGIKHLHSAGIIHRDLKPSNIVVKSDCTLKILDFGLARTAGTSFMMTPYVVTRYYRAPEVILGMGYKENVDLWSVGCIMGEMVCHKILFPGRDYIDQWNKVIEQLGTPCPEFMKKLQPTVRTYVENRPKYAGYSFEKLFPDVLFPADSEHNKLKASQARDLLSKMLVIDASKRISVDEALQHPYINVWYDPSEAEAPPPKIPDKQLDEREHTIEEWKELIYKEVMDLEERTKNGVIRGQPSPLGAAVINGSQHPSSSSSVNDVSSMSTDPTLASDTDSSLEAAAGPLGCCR
Method in brief: (§1)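 Eurofins radiometric enzymatic kinase assay run at the Km of ATP for each kinase. Activity was read as incorporation of radiolabelled ATP into a peptide substrate, in a homogeneous format.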

[3] = target: T2, Mitogen-activated protein kinase 10 (Homo sapiens, UniProt P53779); test: Inhibition of full length recombinant human MAPK10 using peptide substrate incubated for 40 mins in presence of [gamma33P]ATP by radiometric scintillation analysis; method in brief: as §1
T2 sequence (P53779 whole entry): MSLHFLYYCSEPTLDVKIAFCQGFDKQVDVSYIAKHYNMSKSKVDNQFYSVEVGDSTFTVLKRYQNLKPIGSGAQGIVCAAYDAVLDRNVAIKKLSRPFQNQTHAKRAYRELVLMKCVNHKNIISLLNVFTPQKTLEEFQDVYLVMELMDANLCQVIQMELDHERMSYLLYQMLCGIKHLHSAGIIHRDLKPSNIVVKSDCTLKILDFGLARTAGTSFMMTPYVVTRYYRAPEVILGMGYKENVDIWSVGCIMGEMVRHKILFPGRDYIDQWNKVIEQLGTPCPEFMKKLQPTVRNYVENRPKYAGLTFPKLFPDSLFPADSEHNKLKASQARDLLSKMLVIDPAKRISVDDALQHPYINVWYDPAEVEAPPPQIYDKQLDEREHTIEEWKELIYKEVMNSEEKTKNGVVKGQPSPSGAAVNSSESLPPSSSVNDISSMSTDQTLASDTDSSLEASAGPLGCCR

[4] = target: T3, Glycogen synthase kinase-3 alpha (Homo sapiens, UniProt P49840); test: Inhibition of recombinant human GSK3alpha S449A mutant (2 to end residues) using YRRAAVPPSPSLSR peptide as substrate incubated for 40 mins in presence of [gamma33P]ATP by radiometric scintillation analysis
T3 sequence (P49840 whole entry): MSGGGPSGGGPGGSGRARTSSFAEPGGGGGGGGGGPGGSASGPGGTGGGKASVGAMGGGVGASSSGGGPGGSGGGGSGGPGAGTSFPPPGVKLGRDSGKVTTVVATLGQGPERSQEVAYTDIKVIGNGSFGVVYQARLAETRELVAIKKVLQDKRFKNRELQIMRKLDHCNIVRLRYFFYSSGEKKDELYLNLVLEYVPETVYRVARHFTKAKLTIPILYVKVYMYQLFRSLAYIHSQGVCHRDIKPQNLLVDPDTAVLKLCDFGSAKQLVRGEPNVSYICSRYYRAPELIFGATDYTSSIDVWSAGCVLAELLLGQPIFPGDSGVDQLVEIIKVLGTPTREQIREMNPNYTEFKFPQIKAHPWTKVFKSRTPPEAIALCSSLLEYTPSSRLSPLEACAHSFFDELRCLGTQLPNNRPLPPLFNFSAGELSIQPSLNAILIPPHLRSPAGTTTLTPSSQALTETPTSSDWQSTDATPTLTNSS
Method in brief: (§2)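 Orthogonal homogeneous enzymatic kinase assay, run by a contract provider. GSK3α activity was read as incorporation of radiolabelled ATP into a peptide substrate. ATP was at its Km.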

[5] = target: T4, SNF-related serine/threonine-protein kinase (Homo sapiens, UniProt Q9NRH2); test: Inhibition of recombinant human SNRK E97G/P116A mutant (1 to 505 residues) using KKLRRTLSFAEPG peptide as substrate incubated for 40 mins in presence of [gamma33P]ATP by radiometric scintillation analysis; method in brief: as §1
T4 sequence (Q9NRH2 whole entry): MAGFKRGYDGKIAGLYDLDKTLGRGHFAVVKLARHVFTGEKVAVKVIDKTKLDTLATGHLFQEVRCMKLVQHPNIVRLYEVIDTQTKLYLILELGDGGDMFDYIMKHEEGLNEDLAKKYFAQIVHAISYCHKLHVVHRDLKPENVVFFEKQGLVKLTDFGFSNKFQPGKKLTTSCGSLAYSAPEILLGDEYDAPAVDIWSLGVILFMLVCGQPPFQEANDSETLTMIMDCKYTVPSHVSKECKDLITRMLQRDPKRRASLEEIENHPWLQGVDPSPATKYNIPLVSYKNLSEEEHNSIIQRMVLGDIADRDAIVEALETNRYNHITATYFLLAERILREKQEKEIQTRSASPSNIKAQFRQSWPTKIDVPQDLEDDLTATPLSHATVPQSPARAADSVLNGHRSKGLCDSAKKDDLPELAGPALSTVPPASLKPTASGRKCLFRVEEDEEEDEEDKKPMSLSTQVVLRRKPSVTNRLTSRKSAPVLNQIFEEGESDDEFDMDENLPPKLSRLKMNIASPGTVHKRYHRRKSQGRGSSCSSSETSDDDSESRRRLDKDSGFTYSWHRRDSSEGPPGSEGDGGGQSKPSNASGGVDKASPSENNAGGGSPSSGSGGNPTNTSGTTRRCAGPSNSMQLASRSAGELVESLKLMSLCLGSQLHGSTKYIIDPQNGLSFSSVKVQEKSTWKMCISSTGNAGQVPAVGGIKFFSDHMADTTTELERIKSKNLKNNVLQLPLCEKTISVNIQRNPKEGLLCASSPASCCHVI

[6] = target: T5, Homeodomain-interacting protein kinase 1 (Homo sapiens, UniProt Q86Z02); test: Inhibition of human HIPK1 (158 to 555 residues) using myelin ba as substrate incubated for 40 mins in presence of [gamma33P]ATP by radiometric scintillation analysis; method in brief: as §1
T5 sequence (Q86Z02 whole entry, the tested form may be a part): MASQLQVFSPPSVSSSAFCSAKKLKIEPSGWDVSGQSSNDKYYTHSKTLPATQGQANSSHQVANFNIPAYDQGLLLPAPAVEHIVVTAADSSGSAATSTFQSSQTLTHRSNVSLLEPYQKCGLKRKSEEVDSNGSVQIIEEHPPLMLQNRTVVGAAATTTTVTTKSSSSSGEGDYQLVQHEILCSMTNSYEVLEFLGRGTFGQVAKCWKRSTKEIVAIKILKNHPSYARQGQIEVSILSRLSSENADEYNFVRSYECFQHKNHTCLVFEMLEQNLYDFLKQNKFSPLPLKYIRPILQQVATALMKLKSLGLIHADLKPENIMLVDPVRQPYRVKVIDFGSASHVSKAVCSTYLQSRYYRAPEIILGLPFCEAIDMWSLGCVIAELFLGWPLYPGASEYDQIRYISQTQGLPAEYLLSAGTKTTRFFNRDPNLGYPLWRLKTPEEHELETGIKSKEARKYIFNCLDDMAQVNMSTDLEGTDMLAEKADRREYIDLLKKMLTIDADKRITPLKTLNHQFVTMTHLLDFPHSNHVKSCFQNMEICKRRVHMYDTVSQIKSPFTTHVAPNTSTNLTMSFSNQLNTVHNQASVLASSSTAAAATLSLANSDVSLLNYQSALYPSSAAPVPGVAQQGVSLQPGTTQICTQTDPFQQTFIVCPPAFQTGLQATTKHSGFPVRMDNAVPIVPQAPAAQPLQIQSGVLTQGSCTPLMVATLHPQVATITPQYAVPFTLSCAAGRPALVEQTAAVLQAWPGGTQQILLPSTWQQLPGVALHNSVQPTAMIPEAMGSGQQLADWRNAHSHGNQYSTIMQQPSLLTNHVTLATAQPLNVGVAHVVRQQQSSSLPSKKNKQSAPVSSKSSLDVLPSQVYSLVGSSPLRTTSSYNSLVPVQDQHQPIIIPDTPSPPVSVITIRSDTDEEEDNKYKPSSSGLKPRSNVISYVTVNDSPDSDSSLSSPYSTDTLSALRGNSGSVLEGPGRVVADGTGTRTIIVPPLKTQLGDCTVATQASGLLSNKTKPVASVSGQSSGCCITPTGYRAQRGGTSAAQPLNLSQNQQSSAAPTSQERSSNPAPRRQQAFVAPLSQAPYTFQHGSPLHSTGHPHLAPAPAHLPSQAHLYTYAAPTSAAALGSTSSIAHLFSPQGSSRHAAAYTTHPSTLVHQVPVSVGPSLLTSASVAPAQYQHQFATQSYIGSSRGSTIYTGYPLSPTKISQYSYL

[7] = target: T1, Mitogen-activated protein kinase 8; test: Binding affinity to full length recombinant human MAPK8 using ATF2 as substrate incubated for 40 mins in presence of [gamma33P]ATP by radiometric scintillation analysis; method in brief: as §1
[8] = target: T2, Mitogen-activated protein kinase 10; test: Binding affinity to full length recombinant human MAPK10 using peptide substrate incubated for 40 mins in presence of [gamma33P]ATP by radiometric scintillation analysis; method in brief: as §1
[9] = target: T3, Glycogen synthase kinase-3 alpha; test: Binding affinity to recombinant human GSK3alpha S449A mutant (2 to end residues) using YRRAAVPPSPSLSR peptide as substrate incubated for 40 mins in presence of [gamma33P]ATP by radiometric scintillation analysis; method in brief: as §2
[10] = target: T4, SNF-related serine/threonine-protein kinase; test: Binding affinity to recombinant human SNRK E97G/P116A mutant (1 to 505 residues) using KKLRRTLSFAEPG peptide as substrate incubated for 40 mins in presence of [gamma33P]ATP by radiometric scintillation analysis; method in brief: as §1
[11] = target: T5, Homeodomain-interacting protein kinase 1; test: Binding affinity to human HIPK1 (158 to 555 residues) using myelin ba as substrate incubated for 40 mins in presence of [gamma33P]ATP by radiometric scintillation analysis; method in brief: as §1

Sequence of Serine/threonine-protein kinase RIO2 (Q9BVS4 whole entry): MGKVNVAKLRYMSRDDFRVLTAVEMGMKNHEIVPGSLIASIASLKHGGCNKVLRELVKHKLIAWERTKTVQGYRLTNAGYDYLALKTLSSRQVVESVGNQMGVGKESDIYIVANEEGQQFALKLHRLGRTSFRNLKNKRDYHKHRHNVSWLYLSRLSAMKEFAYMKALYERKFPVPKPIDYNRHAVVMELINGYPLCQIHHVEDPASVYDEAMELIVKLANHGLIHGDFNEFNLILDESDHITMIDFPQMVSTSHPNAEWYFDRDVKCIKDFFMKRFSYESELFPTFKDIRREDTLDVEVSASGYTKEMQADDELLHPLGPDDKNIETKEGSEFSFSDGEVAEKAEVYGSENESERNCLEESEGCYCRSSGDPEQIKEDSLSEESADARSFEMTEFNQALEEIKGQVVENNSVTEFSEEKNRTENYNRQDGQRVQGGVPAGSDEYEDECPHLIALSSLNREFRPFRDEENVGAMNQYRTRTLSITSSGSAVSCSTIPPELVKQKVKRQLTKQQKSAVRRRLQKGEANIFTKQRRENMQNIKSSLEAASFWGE

Row | IC50 [1] | SMILES | IC50 [2] | IC50 [3] | IC50 [4] | IC50 [5] | IC50 [6] | further results
1 | 28 µM | COc1ccnc(NC(=O)Cc2ccc(C)c(C)c2)c1 | – | – | – | – | – | –
2 | > 30 µM | Cc1ccnc(NC(=O)Cc2ccc3c(c2)OCCO3)c1 | – | – | – | – | – | –
3 | 13.4 µM | O=C(Cc1ccc2ccccc2c1)Nc1cc(Br)ccn1 | – | – | – | – | – | –
4 | 7.6 µM | COc1ccnc(NC(=O)Cc2ccc(-c3ccccc3)cc2)c1 | – | – | – | – | – | –
5 | 7.6 µM | COc1ccc2cc([C@@H](C)C(=O)Nc3cc(C)ccn3)ccc2c1 | – | – | – | – | – | –
6 | 7.5 µM | O=C(Cc1ccc2ccccc2c1)Nc1cc(C(F)(F)F)ccn1 | – | – | – | – | – | –
7 | 5.3 µM | COc1ccnc(NC(=O)[C@@H](C)c2ccc3cc(OC)ccc3c2)c1 | – | – | – | – | – | –
8 | > 30 µM | Cc1ccnc(NC(=O)CCc2ccc3ccccc3c2)c1 | – | – | – | – | – | –

The next lines start with the compound.

Row | SMILES | IC50 [1] | IC50 [2] | IC50 [3] | IC50 [4] | IC50 [5] | IC50 [6] | further results
9 | Cc1ccnc(NC(=O)Cc2ccc3ccccc3c2)c1 | – | > 10 µM | 4.7 µM | 5.2 µM | > 10 µM | > 10 µM | Kd [7]: 0.22 µM; Kd [8]: 0.34 µM; Kd [9]: 0.87 µM; Kd [10]: 0.89 µM; Kd [11]: 1.1 µM
10 | CCc1ccnc(NC(=O)Cc2ccc3ccccc3c2)c1 | 14.5 µM | – | – | – | – | – | –
11 | Cc1ccnc(NC(=O)COc2ccc3ccccc3c2)c1 | > 30 µM | – | – | – | – | – | –
12 | COc1ccnc(NC(=O)Cc2ccc3ccccc3c2)c1 | 5.2 µM | > 10 µM | 1.3 µM | 4.8 µM | > 10 µM | > 10 µM | –
13 | COc1ccc2cc([C@H](C)C(=O)Nc3cc(C)ccn3)ccc2c1 | 6.6 µM | > 10 µM | 5.1 µM | 4.5 µM | > 10 µM | > 10 µM | –
14 | O=C(Cc1ccc2ccccc2c1)Nc1cc(Cl)ccn1 | 5 µM | > 10 µM | 0.52 µM | 0.86 µM | > 10 µM | > 10 µM | –
15 | Cc1ccnc(NC(=O)Cc2ccc3c(c2)OCO3)c1 | > 30 µM | – | – | – | – | – | –
16 | COc1ccc2cc(C(C)C(=O)Nc3cc(C)ccn3)ccc2c1 (racemic) | 5.2 µM | > 10 µM | 0.78 µM | 1.9 µM | > 10 µM | > 10 µM | –
